Reference: ChEMBL document CHEMBL1124921, “Alpha-diketone and alpha-keto ester derivatives of N-protected amino acids and peptides as novel inhibitors of cysteine and serine proteinases” (J Med Chem, 1990)
Where a SMILES comes first, the peptide text is derived from it. The star is where a group is joined. Cbz = O=C(OCc1ccccc1)*

Experiments:
[1] = target: Chymotrypsinogen A (Bos taurus, UniProt P00766); test: Inhibition of alpha-chymotrypsin
How it was run: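 Commercial α-chymotrypsin was assayed continuously with N-Suc-Ala-Ala-Pro-Phe-p-nitroanilide as substrate in HEPES buffer instead of Tris. […] Errors under 30%.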

[2] = Inhibition of Calpain; set-up: species or system Gallus gallus
How it was run: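 Calpain purified from chicken gizzard, run as a continuous enzyme assay following a previously published method. Apparent dissociation constants Ki were derived for competitive inhibition; errors under 30%.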

| SMILES | Ki [1] [µM] | Ki [2] [µM] |
| --- | --- | --- |
| CC(=O)C(=O)[C@H](Cc1ccccc1)NC(=O)[C@@H](NC(=O)OCc1ccccc1)C(C)C | 0.2 | 0.7 |
| CC(=O)C(=O)[C@H](Cc1ccccc1)NC(=O)OCc1ccccc1 | 1.2 | 250 |
| O=C[C@H](Cc1ccccc1)NC(=O)OCc1ccccc1 | 360 | 3 |
| COC(=O)C(=O)[C@H](Cc1ccccc1)NC(=O)c1ccccc1 | 0.15 | 150 |
| O=C(N[C@@H](Cc1ccccc1)C(=O)C(F)(F)F)c1ccccc1 | 2.3 | > 1000 |
| CC(C)[C@H](NC(=O)OCc1ccccc1)C(=O)N[C@@H](Cc1ccccc1)C(=O)C(F)(F)F | 2.4 | > 180 |
| COC(=O)C(=O)[C@H](Cc1ccccc1)NC(=O)[C@@H](NC(=O)OCc1ccccc1)C(C)C | 0.06 | 0.4 |
| CC(C)[C@H](NC(=O)OCc1ccccc1)C(=O)N[C@H](Cc1ccccc1)C(=O)C(F)(F)F | 45 | > 180 |
| CCOC(=O)C(=O)[C@H](Cc1ccccc1)NC(=O)OCc1ccccc1 | 0.13 | 92 |
| CCOC(=O)C(=O)[C@H](Cc1ccccc1)NC(=O)[C@@H](NC(=O)OCc1ccccc1)C(C)C | 0.06 | 0.6 |
| CC(=O)[C@H](Cc1ccccc1)NC(=O)OCc1ccccc1 | – | > 2000 |
| CC(C)[C@H](NC(=O)OCc1ccccc1)C(=O)N[C@H](C=O)Cc1ccccc1 (Cbz-Val-Phe-aldehyde) | 54 | 0.01 |
| O=C(N[C@@H](Cc1ccccc1)C(=O)C(F)F)c1ccccc1 | 7.7 | > 1000 |
| O=C[C@H](Cc1ccccc1)NC(=O)c1ccccc1 | 64 | 4 |
